Laboratory results: ChEMBL document CHEMBL1275434, “In vitro evaluation of CBR-2092, a novel rifamycin-quinolone hybrid antibiotic: studies of the mode of action in Staphylococcus aureus” (Antimicrob Agents Chemother, 2008)
Converted amounts (≈) assume the structure as drawn. The source made the active and inactive calls. The calls are words filed in the database; no cut-off is given here.

Assays:
[1] = test system: Staphylococcus aureus; assay: Antimicrobial activity against rifampin-sensitive Staphylococcus aureus CB190 harboring rpo BH481D mutant gene by broth microdilution method; format: functional
In short: (§1)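 CLSI broth microdilution MIC in cation-adjusted Mueller-Hinton (MHII) broth supplemented with 0.002% (vol/vol) polysorbate 80, included to limit compound loss to plastic surfaces.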

[2] = test system: Staphylococcus aureus; assay: Inhibition of cell wall synthesis in Staphylococcus aureus CB190 assessed as decrease in [2,3-3H]D-alanine incorporation at 0.5 ug/ml; format: functional, organism-based
[3] = test system: Staphylococcus aureus; assay: Activity at Staphylococcus aureus wild-type DNA topoisomerase 4 subunit ParC
In short: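 Recombinant S. aureus topoisomerase IV (wild-type ParC with ParE; specific activity 25 to 30 U per μg). Stopped with SDS/proteinase K. Linear DNA quantified on gel; CC50 is the mean of two or more assays.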

[4] = test system: Staphylococcus aureus; assay: Antimicrobial activity against wild-type Staphylococcus aureus CB190 by agar dilution method; format: functional
In short: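 CLSI agar dilution MIC with cation-adjusted Mueller-Hinton (MHII) agar as the base medium.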

[5] = test system: Staphylococcus aureus; assay: Antimicrobial activity against Staphylococcus aureus CB1523 harboring rpoB H481Y and gyrA A26V mutant genes selected after 0.25 ug/ml drug exposure by broth microdilution method; format: functional
In short: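 CLSI broth microdilution in cation-adjusted Mueller-Hinton (MHII) broth supplemented with 0.002% (vol/vol) polysorbate 80 to limit compound loss to plastic. Strains are spontaneous single-step mutants isolated on agar from an rpoB H481Y parent (RN4220 background), purified through drug-free passage with the resistance phenotype re-verified as stable before testing; target loci genotyped by PCR amplification and sequencing.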

[6] = test system: Staphylococcus aureus; assay: Antimicrobial activity against rifampin-sensitive Staphylococcus aureus CB190 harboring rpoB H481N mutant gene by broth microdilution method; format: functional; in short: as §1
[7] = test system: Staphylococcus aureus; assay: Antimicrobial activity against Staphylococcus aureus CB1891 harboring […], parE P587S and parE F638V mutant genes by broth microdilution method
[8] = test system: Staphylococcus aureus; assay: Antimicrobial activity against Staphylococcus aureus CB815 harboring rpoB H481Y, gyrA […] and parC S80F mutant genes by broth microdilution method; format: functional; in short: as §1
[9] = test system: Staphylococcus aureus; assay: Antimicrobial activity against rifampin-sensitive Staphylococcus aureus CB190 harboring rpoB E473 mutant gene by broth microdilution method; format: functional; in short: as §1
[10] = test system: Staphylococcus aureus; assay: Antimicrobial activity against rifampin-sensitive Staphylococcus aureus CB190 harboring rpoB N474K mutant gene by broth microdilution method; format: functional; in short: as §1
[11] = test system: Staphylococcus aureus; assay: Antimicrobial activity against Staphylococcus aureus CB1883 harboring rpoB R484H mutant gene, L520 deficient gyrA gene, gyrA S84L mutant gene and R236 duplicated par C gene by broth microdilution method; format: functional
In short: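 CLSI broth microdilution MIC in MHII broth with 0.002% (vol/vol) polysorbate 80. Isolates came from daily stepwise broth passage at sub-MIC drug (MHII without polysorbate 80, 10^6 CFU/ml inoculum, 20–24 h shaking at 37°C), were purified drug-free, and were sequenced at target loci.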

CO[C@H]1/C=C/O[C@@]2(C)Oc3c(C)c(O)c4c(O)c(c(/C=N/N5CCC(N(C)C6([C@@H]7CCN(c8c(F)cn9c(=O)c(C(=O)O)cc(C%10CC%10)c9c8C)C7)CC6)CC5)c(O)c4c3C2=O)NC(=O)/C(C)=C\C=C\[C@H](C)[C@H](O)[C@@H](C)[C@@H](O)[C@@H](C)[C@H](OC(C)=O)[C@@H]1C
MIC [1]: 0.25 µg/mL (≈ 0.207 µM)
Activity [2]: Active
CC50 [3]: 1700 nM
MIC [4]: 0.008 µg/mL (≈ 0.00664 µM)
MIC [5]: 1 µg/mL (≈ 0.83 µM)
MIC [6]: 0.25 µg/mL (≈ 0.207 µM)
MIC [7]: 0.03 µg/mL (≈ 0.0249 µM)
MIC [8]: 1 µg/mL (≈ 0.83 µM)
MIC [9]: 0.25 µg/mL (≈ 0.207 µM)
MIC [10]: 0.25 µg/mL (≈ 0.207 µM)
MIC [11]: 8 µg/mL (≈ 6.64 µM)
